Experimental data: article PMC12370974 (Nature Communications, 2025)
Where a chain is given by its changes, count along the chain named. Values belong to the compound of their own block, whether it stands above or below them. Peptide text beside a SMILES is read from it.

Key:
[1] = molecular target: T1, FL PRT1^I333A (Arabidopsis thaliana, UniProt Q8LBL5, I333A); assay: ITC binding of N-degron peptides to full-length PRT1 I333A mutant; conditions: 25 °C, ITC buffer pH 7.5, one-site model
T1 sequence (Q8LBL5 1-410 I333A): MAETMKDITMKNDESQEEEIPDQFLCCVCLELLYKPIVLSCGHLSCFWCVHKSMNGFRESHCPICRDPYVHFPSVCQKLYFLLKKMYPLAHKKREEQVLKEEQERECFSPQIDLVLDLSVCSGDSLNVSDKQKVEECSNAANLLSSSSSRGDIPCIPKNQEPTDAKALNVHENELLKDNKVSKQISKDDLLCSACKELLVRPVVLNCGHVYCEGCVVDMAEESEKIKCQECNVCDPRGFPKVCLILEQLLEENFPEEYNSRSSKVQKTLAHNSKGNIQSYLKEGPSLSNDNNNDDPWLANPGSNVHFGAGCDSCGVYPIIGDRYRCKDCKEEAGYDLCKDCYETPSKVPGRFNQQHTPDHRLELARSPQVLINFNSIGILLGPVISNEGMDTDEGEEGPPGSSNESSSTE
Outline: (§1)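 Full-length PRT1 (wild type or point mutant) was expressed in E. coli BL21(DE3) with ZnSO4 and purified by Ni-NTA, TEV cleavage of the His6 tag and size exclusion into ITC buffer (50 mM Tris-HCl pH 7.5, 150 mM NaCl, 1 mM TCEP). Protein was at 45~55 μM and synthetic N-degron peptide at ~550 μM in the same buffer, with 19 injections at 25 °C. Data were fitted to a one-site model, with at least three runs.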

[2] = molecular target: T2, FL PRT1^Y317A (Arabidopsis thaliana, UniProt Q8LBL5, Y317A); assay: ITC binding of N-degron peptides to full-length PRT1 Y317A mutant; conditions: 25 °C, ITC buffer pH 7.5, one-site model
T2 sequence (Q8LBL5 1-410 Y317A): T1 sequence (Q8LBL5 1-410 I333A) with Y317A, A333I
Outline: as §1

[3] = molecular target: T3, PRT1^ZZ (Arabidopsis thaliana, UniProt Q8LBL5); assay: ITC binding of N-degron peptide to the ZZ domain of PRT1
T3 sequence (Q8LBL5 308-365): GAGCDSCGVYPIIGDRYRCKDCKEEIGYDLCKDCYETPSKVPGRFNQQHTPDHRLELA
Outline: as §1, with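 “The” for “Full-length”, “truncation” for “(wild type or point mutant)”, “as a bRIP-tag fusion” for “BL21(DE3) with ZnSO4”, “Blue affinity chromatography” for “TEV cleavage of the His6 tag”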

[4] = molecular target: T4, FL PRT1^Y317A/I333A (Arabidopsis thaliana, UniProt Q8LBL5, I333A/Y317A); assay: ITC binding of N-degron peptide to full-length PRT1 Y317A/I333A double mutant; conditions: 25 °C, ITC buffer pH 7.5, FL PRT1 Y317A/I333A double mutation
T4 sequence (Q8LBL5 1-410 Y317A/I333A): T1 sequence (Q8LBL5 1-410 I333A) with Y317A
Outline: as §1

[5] = molecular target: T5, ZZ domain-deleted RING domains (RING1 + RING2) of PRT1 (Arabidopsis thaliana, UniProt Q8LBL5); assay: ITC binding of N-degron peptide to ZZ domain-deleted PRT1; conditions: 25 °C, ITC buffer pH 7.5, RIP-RING (1-273)
T5 sequence (Q8LBL5 1-273): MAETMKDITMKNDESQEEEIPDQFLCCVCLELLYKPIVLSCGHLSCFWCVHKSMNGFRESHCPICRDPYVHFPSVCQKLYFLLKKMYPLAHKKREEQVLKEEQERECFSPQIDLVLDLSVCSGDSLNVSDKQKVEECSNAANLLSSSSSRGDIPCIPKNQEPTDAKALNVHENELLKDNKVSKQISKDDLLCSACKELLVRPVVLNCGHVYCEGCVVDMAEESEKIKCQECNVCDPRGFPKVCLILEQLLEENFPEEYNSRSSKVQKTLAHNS
Outline: as §1, with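 “The” for “Full-length”, “truncation” for “(wild type or point mutant)”, “as a bRIP-tag fusion” for “BL21(DE3) with ZnSO4”, “Blue affinity chromatography” for “TEV cleavage of the His6 tag”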

[6] = molecular target: full-length (FL) PRT1 wild-type (WT), PROTEOLYSIS1 of Arabidopsis thaliana (Arabidopsis thaliana) (UniProt Q8LBL5); assay: ITC
[7] = molecular target: T6, FL PRT1^WT (Arabidopsis thaliana, UniProt Q8LBL5); assay: ITC binding of N-degron peptides to full-length PRT1 wild-type
T6 sequence (Q8LBL5 1-410): T1 sequence (Q8LBL5 1-410 I333A) with A333I
Outline: as §1

[8] = molecular target: RING2 domain of PRT1, wild type (Arabidopsis thaliana); assay: SEC-MALS
[9] = molecular target: FL PRT1 I333A mutant (Arabidopsis thaliana) (UniProt Q8LBL5); assay: ITC
[10] = molecular target: FL PRT1 Y317A mutant (Arabidopsis thaliana) (UniProt Q8LBL5); assay: ITC

Compound: C[C@H](NC(=O)[C@H](CCCCN)NC(=O)[C@@H](N)Cc1ccc(O)cc1)C(=O)O [YKA] (H-Tyr-Lys-Ala-OH)
dissociation constant (KD), binding affinity [1]: not bound
dissociation constant (KD), binding affinity [2]: not bound

Compound: NCCCC[C@H](NC(=O)[C@@H](N)Cc1ccc(O)cc1)C(=O)N[C@@H](Cc1ccccc1)C(=O)O [YKF, Tyr-Lys-Phe] (H-Tyr-Lys-Phe-OH)
Kd [3]: 10.1 µM
dissociation constant (KD), binding affinity [4]: considerably low affinity
binding affinity (KD) [5]: no binding affinity was detected

Kd [6]: 23.3 µM
Compound: YAA peptide

Compound: C[C@H](NC(=O)[C@H](C)NC(=O)[C@@H](N)Cc1c[nH]c2ccccc12)C(=O)O [WAA] (H-Trp-Ala-Ala-OH)
Kd [7]: 2.85 ± 0.164 µM

Compound: C[C@H](NC(=O)[C@H](C)NC(=O)[C@@H](N)Cc1ccccc1)C(=O)O [FAA] (H-Phe-Ala-Ala-OH)
Kd [7]: 5.45 ± 0.212 µM

stoichiometry N [8]: 2
Compound: RING2 domain of PRT1, wild type (domain or fragment)

Kd [9]: 13.7 µM
Kd [10]: 41.3 µM
Compound: Tyr N-degron peptide (Tyr-Lys-Phe)
